Calls of active or inactive are those of the source. The calls are words filed in the database; no cut-off is given here.
Key:
[1] = molecular target: T1, Monoglyceride lipase (Mus musculus) (UniProt O35678); test: Inhibition of MAGL in mouse whole brain membranes at 32.5 uM incubated for 1 hr by TAMRA-FP probe based competitive activity-based protein profiling assay; assay type: cell membranes; settings: Membrane
T1 sequence (whole entry): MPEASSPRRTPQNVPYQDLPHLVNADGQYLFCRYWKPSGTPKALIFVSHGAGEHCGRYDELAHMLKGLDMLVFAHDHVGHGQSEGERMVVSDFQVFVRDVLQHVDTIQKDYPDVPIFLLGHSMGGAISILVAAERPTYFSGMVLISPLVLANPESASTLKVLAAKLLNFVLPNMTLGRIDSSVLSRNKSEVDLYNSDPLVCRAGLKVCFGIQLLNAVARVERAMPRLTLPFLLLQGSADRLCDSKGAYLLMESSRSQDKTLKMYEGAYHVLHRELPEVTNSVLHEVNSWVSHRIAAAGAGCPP
Method in brief: (§1)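 Competitive ABPP on mouse brain membranes (100 µg) treated 1 h with DMSO or inhibitor. TAMRA-FP labelling then ran 1 h at RT (final probe 2 µM). Reaction was quenched with gel loading buffer and proteins resolved by 10% SDS–PAGE for fluorescent band read-out. WWL70 located the ABHD6 band. Gels are representative of two experiments.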

[2] = molecular target: T2, Monoacylglycerol lipase ABHD6 (Homo sapiens, UniProt Q9BV23); test: Inhibition of human ABHD6 expressed in HEK293 cells at 1 uM pre-incubated for 10 mins before 2-AG substrate addition followed by rapid 40 fold compound dilution measured after 10 mins by HPLC method; assay type: cell-based
T2 sequence (Q9BV23 whole entry): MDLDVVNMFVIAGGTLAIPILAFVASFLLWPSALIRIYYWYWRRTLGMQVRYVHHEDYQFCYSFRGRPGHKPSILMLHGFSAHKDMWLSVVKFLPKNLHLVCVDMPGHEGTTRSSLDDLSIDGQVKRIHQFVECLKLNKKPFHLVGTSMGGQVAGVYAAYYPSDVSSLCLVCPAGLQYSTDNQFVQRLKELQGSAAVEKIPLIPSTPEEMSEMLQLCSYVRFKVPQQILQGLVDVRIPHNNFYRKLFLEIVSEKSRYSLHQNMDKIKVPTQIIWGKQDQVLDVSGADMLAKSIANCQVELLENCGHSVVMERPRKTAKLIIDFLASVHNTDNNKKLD

[3] = molecular target: T3, Lysophosphatidylserine lipase ABHD12 (Mus musculus) (UniProt Q99LR1); test: Inhibition of ABHD12 in mouse whole brain membranes at 32.5 uM incubated for 1 hr by TAMRA-FP probe based competitive activity-based protein profiling assay; assay type: cell membranes; settings: Membrane; method in brief: as §1
T3 sequence (whole entry): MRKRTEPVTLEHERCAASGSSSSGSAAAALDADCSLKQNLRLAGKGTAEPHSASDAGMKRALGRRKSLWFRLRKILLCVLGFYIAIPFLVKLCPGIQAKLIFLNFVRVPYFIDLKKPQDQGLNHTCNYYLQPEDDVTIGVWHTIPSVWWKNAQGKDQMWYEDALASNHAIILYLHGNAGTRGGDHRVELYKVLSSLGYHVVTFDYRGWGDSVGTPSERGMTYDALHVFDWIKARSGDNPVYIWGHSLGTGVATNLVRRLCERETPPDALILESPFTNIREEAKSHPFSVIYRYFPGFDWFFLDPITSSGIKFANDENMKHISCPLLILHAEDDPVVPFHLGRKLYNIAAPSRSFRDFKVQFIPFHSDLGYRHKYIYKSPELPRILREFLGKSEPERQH

[4] = molecular target: T2, Monoacylglycerol lipase ABHD6; test: Inhibition of human ABHD6 expressed in HEK293 cells at 1 uM pre-incubated for 10 mins before 2-AG substrate addition followed by rapid 40 fold compound dilution measured after 90 mins by HPLC method; assay type: cell-based
[5] = molecular target: Cannabinoid receptor 1 (Rattus norvegicus) (UniProt P20272); test: Antagonist activity at CB1R in rat cerebellar membranes assessed as inhibition of HU210-induced response at 10 uM by [35S]GTPgammaS binding assay; assay type: functional, cell membranes; settings: Cerebellum, Membrane
Method in brief: (§2)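 Rat cerebellar membranes, [35S]GTPγS binding. Agonist activity is read as % of basal binding. Antagonist activity is read as % of the HU210-evoked response. Compound tested at 10 µM. Values are mean (range), n = 2.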

[6] = molecular target: T4, Monoglyceride lipase (Homo sapiens) (UniProt Q99685); test: Inhibition of human MAGL expressed in HEK293 cells at 20 uM pre-incubated for 10 mins before 2-AG substrate addition by HPLC method; assay type: cell-based
T4 sequence (whole entry): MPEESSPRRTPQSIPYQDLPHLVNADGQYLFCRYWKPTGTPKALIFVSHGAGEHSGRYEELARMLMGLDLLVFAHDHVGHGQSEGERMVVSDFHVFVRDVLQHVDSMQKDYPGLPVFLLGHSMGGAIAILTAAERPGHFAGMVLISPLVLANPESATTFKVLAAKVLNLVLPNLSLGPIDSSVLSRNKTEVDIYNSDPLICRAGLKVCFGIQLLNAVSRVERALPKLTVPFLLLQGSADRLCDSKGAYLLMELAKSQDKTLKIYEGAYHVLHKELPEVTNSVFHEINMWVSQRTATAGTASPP
Method in brief: (§3)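 Lysates of hMAGL-overexpressing HEK293 cells in 50 mM Tris–HCl pH 7.4 with 1 mM EDTA. After a 10 min preincubation with inhibitor or DMSO, 2-AG was added (final 50 µM) and incubated 10 min at 37 °C. The reaction was stopped and samples centrifuged. Arachidonic acid formation and 2-AG depletion were measured by HPLC. Replicates as for the FAAH assay.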

[7] = molecular target: Cannabinoid receptor 1 (Rattus norvegicus) (UniProt P20272); test: Agonist activity at CB1R in rat cerebellar membranes at 10 uM by [35S]GTPgammaS binding assay; assay type: functional, cell membranes; settings: Cerebellum, Membrane; method in brief: as §2
[8] = molecular target: T5, Fatty-acid amide hydrolase 1 (Mus musculus) (UniProt O08914); test: Inhibition of FAAH in mouse whole brain membranes at 32.5 uM incubated for 1 hr by TAMRA-FP probe based competitive activity-based protein profiling assay; assay type: cell membranes; settings: Membrane; method in brief: as §1
T5 sequence (whole entry): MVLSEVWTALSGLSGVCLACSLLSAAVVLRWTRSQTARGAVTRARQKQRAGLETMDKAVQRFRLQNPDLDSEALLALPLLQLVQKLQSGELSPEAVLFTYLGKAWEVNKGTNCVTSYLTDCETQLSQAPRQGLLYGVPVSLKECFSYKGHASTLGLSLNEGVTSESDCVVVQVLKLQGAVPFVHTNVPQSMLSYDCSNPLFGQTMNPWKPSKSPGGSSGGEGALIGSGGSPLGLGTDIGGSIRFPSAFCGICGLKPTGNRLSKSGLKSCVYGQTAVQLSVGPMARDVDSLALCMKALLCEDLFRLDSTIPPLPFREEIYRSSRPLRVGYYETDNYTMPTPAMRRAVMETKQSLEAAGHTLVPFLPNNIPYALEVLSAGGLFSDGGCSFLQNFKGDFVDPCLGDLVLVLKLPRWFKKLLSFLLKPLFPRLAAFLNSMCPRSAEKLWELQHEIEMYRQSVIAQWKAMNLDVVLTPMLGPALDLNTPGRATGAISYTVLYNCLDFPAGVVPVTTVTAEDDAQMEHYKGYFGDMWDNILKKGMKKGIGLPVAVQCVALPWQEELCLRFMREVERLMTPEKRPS

Monoglyceride lipase = molecular target: T6, Monoglyceride lipase (Homo sapiens, UniProt Q99685); test: Inhibition of human MAGL expressed in HEK293 cells pre-incubated for 10 mins before 2-AG substrate addition by HPLC method; assay type: cell-based; settings: read-out: IC50; method in brief: as §3
T6 sequence (Q99685 whole entry): T4 sequence (whole entry)

Sequence of Cannabinoid receptor 1 (Rattus norvegicus) (P20272 whole entry): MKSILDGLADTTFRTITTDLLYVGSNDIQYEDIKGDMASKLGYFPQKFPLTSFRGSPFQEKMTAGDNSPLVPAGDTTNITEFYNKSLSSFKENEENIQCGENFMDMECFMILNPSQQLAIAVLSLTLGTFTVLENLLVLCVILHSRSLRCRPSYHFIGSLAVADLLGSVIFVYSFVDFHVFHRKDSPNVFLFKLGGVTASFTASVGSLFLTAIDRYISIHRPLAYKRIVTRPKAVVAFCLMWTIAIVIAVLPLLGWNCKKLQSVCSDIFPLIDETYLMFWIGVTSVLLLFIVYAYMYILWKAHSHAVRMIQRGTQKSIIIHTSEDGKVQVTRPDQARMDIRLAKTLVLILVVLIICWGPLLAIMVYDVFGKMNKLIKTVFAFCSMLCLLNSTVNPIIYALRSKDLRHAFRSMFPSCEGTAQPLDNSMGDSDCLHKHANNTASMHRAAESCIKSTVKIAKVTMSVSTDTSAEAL

Row | inhibition [1] | IC50 [2] | inhibition [3] | IC50 [4] | % of HU210 response [5] | inhibition [6] | Activity [7] | inhibition [8] | IC50 (Monoglyceride lipase) | SMILES
1 | Active | 4.07 µM | Active | 3.31 µM | 104% | 33% | 96% | Active |  | COc1nn(Cc2cccc(N)c2)c(=O)o1
2 |  |  |  |  |  |  |  |  | 7.94 µM | Nc1cccc(Cn2nc(Oc3ccccc3)oc2=O)c1
